# ChEMBL document CHEMBL4732076, “Design, synthesis and bioevaluation of inhibitors targeting HSP90-CDC37 protein-protein interaction based on a hydrophobic core” (Eur J Med Chem, 2021)
# The source made the active and inactive calls. The rule behind the calls is not given here.
# Legend:
# Heat shock protein HSP90 [1] = target: T1, Heat shock protein HSP90 (Homo sapiens, UniProt P07900+P08238); assay: Binding affinity to recombinant human N-terminal truncated HSP90 (9 to 236 residues) expressed in Escherichia coli BL21 (DE3) assessed as on rate constant by biolayer interferometry assay
# Heat shock protein HSP90 [2] = target: T1, Heat shock protein HSP90; assay: Binding affinity to recombinant human N-terminal truncated HSP90 (9 to 236 residues) expressed in Escherichia coli BL21 (DE3) assessed as dissociation rate constant by biolayer interferometry assay
# HCT-116 [3] = assay: Antiproliferative activity against human HCT-116 cells assessed as reduction in cell viability incubated for 72 hrs by MTT assay; type: functional, cell-based
# Outline: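 HCT116 cells in RPMI 1640 with 10% FBS, 37 °C, 5% CO2. Seeded at 3000–5000 cells/well and left 24 h, then exposed to serial compound dilutions for 72 h. Proliferation read by MTT kit using the standard protocol.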
# Heat shock protein HSP90 [4] = target: T1, Heat shock protein HSP90; assay: Binding affinity to recombinant human N-terminal truncated HSP90 (9 to 236 residues) expressed in Escherichia coli BL21 (DE3) assessed as off rate constant by biolayer interferometry assay
# HCT-116 [5] = assay: Antitumor activity against human HCT-116 cells xenografted in BALB/c mouse assessed as reduction in tumor volume at 20 mg/kg, po administered for 37 days and measured on day 37; type: functional, organism-based; settings: time 37.0 day
# Outline: (§1)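 HCT116 cells (1×10^7) mixed 3:1 with Matrigel and injected into the flank of 6-week-old BALB/c nude mice, randomized into groups. Dosing started at mean tumor volume 125 mm³: daily oral doses of 10 or 20 mg/kg in 0.9% saline with 5% DMSO, for 37 days. Tumor volume measured daily by calipers as length×width²/2; body weight recorded every 1–4 days. n = 6, mean ± SD.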
# Mus musculus [6] = assay: In vivo inhibition of HSP90/[…] interaction in BALB/c mouse xenografted with human HCT-116 cells assessed as reduction in CDK4 level at 20 mg/kg, po administered for 37 days and measured on day 37 by […] immunohistochemistry analysis; type: functional, organism-based; settings: time 37.0 day
# [7] = Toxicity in BALB/c mouse xenografted with human HCT-116 cells assessed as effect on body weight at 20 mg/kg, po administered and observed for 37 days; type: organism-based; settings: in vivo, 888 h, time 37 day; outline: as §1
# Heat shock protein HSP90 [8] = target: T1, Heat shock protein HSP90; assay: Inhibition of HSP90 (unknown origin) at 100 uM measured after 1.5 hrs in presence of ATP by spectrophotometry relative to control; type: protein assay
# HCT-116 [9] = assay: Inhibition of HSP90/CDC37 interaction in human HCT-116 cells assessed as upregulation of p21/p27 at 1 to 10 uM incubated for 12 hrs by Western blot analysis; settings: dose 1-10 µM
# Mus musculus [10] = assay: In vivo inhibition of HSP90/[…] interaction in BALB/c mouse xenografted with human HCT-116 cells assessed as reduction in CDK4 level administered orally for 37 days and measured on day 37 by […] immunohistochemistry analysis; type: functional, organism-based; settings: dose 10-20 mg/kg, time 37.0 day
# HCT-116 [11] = assay: Inhibition of HSP90/CDC37 interaction in human HCT-116 cells assessed as downregulation of CDK4 incubated for 12 hrs by Western blot analysis; type: cell-based; settings: dose 1-10 µM
# Outline: (§2)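 HCT116 cells treated with 0, 1, 5 and 10 μM compound for 12 h. Whole-cell levels of HSP90, HSP70, CDC37, CDK4, CDK6, cyclin D1, p21 and p27 measured by Western blot, with β-actin as loading control. Three independent experiments.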
# [12] = Toxicity in BALB/c mouse xenografted with human HCT-116 cells assessed as effect on body weight at 10 to 20 mg/kg, po administered and observed for 37 days; type: organism-based; settings: in vivo, 888 h, dose 10-20 mg/kg, time 37 day; outline: as §1
# HCT-116 [13] = assay: Inhibition of HSP90/CDC37 interaction in human HCT-116 cells assessed as downregulation of Cyclin D1 at 1 to 10 uM incubated for 12 hrs by Western blot analysis; settings: dose 1-10 µM
# HCT-116 [14] = assay: Inhibition of HSP90/CDC37 interaction in human HCT-116 cells assessed as downregulation of HSP70 at 1 to 10 uM incubated for 12 hrs by Western blot analysis; settings: dose 1-10 µM
# Heat shock protein HSP90 [15] = target: T1, Heat shock protein HSP90; assay: Binding affinity to HSP90 in human HCT-116 cells assessed as increase in thermal stability at 5 uM incubated for 12 hrs at 35 to 65 degC by […]; type: cell-based
# Outline: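 HCT116 cells at ~90% confluence treated with 5 μM compound or DMSO for 12 h, then washed and resuspended in PBS. Aliquots heated 3 min across 35–65 °C, freeze-thawed three times in liquid nitrogen and centrifuged. Soluble HSP90 and CDC37 detected by Western blot. Three independent experiments.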
# HCT-116 [16] = assay: Inhibition of HSP90/CDC37 interaction in human HCT-116 cells for 12 hrs by immunoprecipitation based Western blot analysis; type: cell-based; settings: dose 1-10 µM
# Outline: (§3)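 HCT116 cells at ~90% confluence given compound (0, 1, 5, 10 μM) or DMSO for 12 h. Lysed 1 h on ice in RIPA buffer (50 mM Tris, 150 mM NaCl, 1% NP-40, protease inhibitors, pH 7.4), then spun 15 min at 4 °C. HSP90 immunoprecipitated with protein A/G magnetic beads over 3 h. Beads washed five times; blots probed for HSP90, CDC37 and CDK4.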
# HCT-116 [17] = assay: Antitumor activity against human HCT-116 cells xenografted in BALB/c mouse assessed as reduction in tumor volume administered orally for 37 days and measured on day 37; type: functional; settings: dose 10-20 mg/kg, time 37.0 day; outline: as §1
# HCT-116 [18] = assay: Inhibition of HSP90/CDC37 interaction in human HCT-116 cells assessed as reduction in CDK4 expression at 1 to 10 uM incubated for 12 hrs by immunoprecipitation based Western blot analysis; type: cell-based; settings: dose 1-10 µM; outline: as §3
# HCT-116 [19] = assay: Induction of cell cycle arrest in human HCT-116 cells assessed as increase in accumulation at G0/G1 phase at 1 to 10 uM incubated for 24 hrs by propidium iodide staining based flow cytometric analysis; type: functional; settings: dose 1-10 µM
# Outline: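 HCT116 cells exposed to 0, 1, 5 and 10 μM compound for 24 h. Fixed in 75% ethanol overnight at 4 °C, treated with RNase I (50 μg/mL) in PBS for 30 min at 37 °C, then stained with propidium iodide (50 μg/mL) for 15 min. Cell-cycle phases measured by flow cytometry.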
# HCT-116 [20] = assay: Inhibition of HSP90/CDC37 interaction in human HCT-116 cells assessed as downregulation of CDK6 incubated for 12 hrs by Western blot analysis; type: cell-based; settings: dose 1-10 µM; outline: as §2
# HCT-116 [21] = assay: Antitumor activity against human HCT-116 cells xenografted in BALB/c mouse assessed as reduction in tumor at 10 to 20 mg/kg, po administered for 37 days and measured on day 37 by H and E staining based immunohistochemistry analysis; type: functional, organism-based; settings: dose 10-20 mg/kg, time 37.0 day
# [22] = Homo sapiens, HCT-116, 72 h, read-out: IC50
SMILES,K (Heat shock protein HSP90 [1]),Kd (Heat shock protein HSP90 [2]),IC50 (HCT-116 [3]; [22]) [µM],K (Heat shock protein HSP90 [4]),further results
CCCc1ccc(S(=O)(=O)Nc2ccc(Nc3ccnc(N4CCNCC4)n3)cc2)cc1.Cl,3.17 10^3(1/Ms),11.5 µM,19.3,0.0366 s⁻¹,
O=S(=O)(Nc1ccc(Nc2ccnc(N3CCNCC3)n2)cc1)c1ccc(Cl)cc1,inactive,,11.1,inactive,
CC(C)c1cc(C(C)C)c(S(=O)(=O)Nc2ccc(Nc3ccnc(N4CCNCC4)n3)cc2)c(C(C)C)c1,inactive,,> 20,inactive,
CC(C)c1ccc(S(=O)(=O)Nc2ccc(Nc3ccnc(N4CCNCC4)n3)cc2)cc1.Cl,,> 100 µM,> 20,,
Cl.O=S(=O)(Nc1ccc(Nc2ccnc(N3CCNCC3)n2)cc1)c1ccc2c(c1)CCO2,3.02 10^3(1/Ms),10.6 µM,5.82,0.0321 s⁻¹,
CCCCCc1ccc(S(=O)(=O)Nc2ccc(Nc3ccnc(N4CCNCC4)n3)cc2)cc1.Cl,,> 100 µM,16.7,,
Cc1cc(C)c(S(=O)(=O)N(CC(=O)O)c2ccc(Nc3ccnc(N4CCNCC4)n3)cc2)c(C)c1,,,,,Activity (HCT-116 [5]): Active; inhibition (Mus musculus [6]): Active; Activity [7]: Non-Toxic
Cl.O=S(=O)(Nc1ccc(Nc2ccnc(N3CCNCC3)n2)cc1)c1ccc(-c2ccccc2)cc1,6.1 10^3(1/Ms),18.4 µM,13.7,0.112 s⁻¹,
O=S(=O)(Nc1ccc(Nc2ccnc(N3CCNCC3)n2)cc1)c1ccc(Oc2ccccc2)cc1,inactive,,> 20,inactive,
N#Cc1ccc(S(=O)(=O)Nc2ccc(Nc3ccnc(N4CCNCC4)n3)cc2)cc1,inactive,,> 20,inactive,
COc1cc(S(=O)(=O)Nc2ccc(Nc3ccnc(N4CCNCC4)n3)cc2)c(C)cc1C.Cl,,>= 20 uM,> 50,,inhibition (Heat shock protein HSP90 [8]): 56%
Cl.Cn1cnc(S(=O)(=O)Nc2ccc(Nc3ccnc(N4CCNCC4)n3)cc2)c1,inactive,,,inactive,IC50 (HCT-116 [3]; hct-116): Not Active
O=S(=O)(Nc1ccc(Nc2ccnc(N3CCNCC3)n2)cc1)c1ccc(Br)cc1,inactive,,1.35,inactive,
CCCCc1ccc(S(=O)(=O)Nc2ccc(Nc3ccnc(N4CCNCC4)n3)cc2)cc1.Cl,1.04 10^4/Ms,11.6 µM,7.5,0.121 s⁻¹,

# Second part, led by results:
K (Heat shock protein HSP90 [1]),Kd (Heat shock protein HSP90 [2]),IC50 (HCT-116 [3]; [22]) [µM],K (Heat shock protein HSP90 [4]),SMILES,further results
3.55 10^4/Ms,5.13 µM,16.4,0.182 s⁻¹,CCOC(=O)c1ccc(S(=O)(=O)Nc2ccc(Nc3ccnc(N4CCNCC4)n3)cc2)cc1.Cl,
inactive,,> 20,inactive,CCc1ccc(S(=O)(=O)Nc2ccc(Nc3ccnc(N4CCNCC4)n3)cc2)cc1,
inactive,,> 20,inactive,O=S(=O)(Nc1ccc(Nc2ccnc(N3CCNCC3)n2)cc1)c1ccc(F)cc1,
3.54 10^4/Ms,9.52 µM,13.4,0.337 s⁻¹,Cl.O=S(=O)(Nc1ccc(Nc2ccnc(N3CCNCC3)n2)cc1)c1ccc2c(c1)CCC2,
inactive,,> 20,inactive,Cc1ccc(S(=O)(=O)Nc2ccc(Nc3ccnc(N4CCNCC4)n3)cc2)cc1,
inactive,,> 20,inactive,O=S(=O)(Nc1ccc(Nc2ccnc(N3CCNCC3)n2)cc1)c1ccc(OC(F)(F)F)cc1,
2.03 10^4/Ms,5.52 µM,6.34,0.112 s⁻¹,Cc1c(C)c(S(=O)(=O)Nc2ccc(Nc3ccnc(N4CCNCC4)n3)cc2)c(C)c2c1OC(C)(C)C2.Cl,inhibition (HCT-116 [9]): Active; inhibition (Mus musculus [10]): Dose-dependent effect; inhibition (HCT-116 [11]): Dose-dependent effect; Activity [12]: Non-Toxic; inhibition (HCT-116 [13]): Active; inhibition (HCT-116 [14]): inactive; Activity (Heat shock protein HSP90 [15]): Active; inhibition (HCT-116 [16]): Dose-dependent effect; Activity (HCT-116 [17]): Dose-dependent effect; inhibition (HCT-116 [18]): Active; Activity (HCT-116 [19]): Active; inhibition (HCT-116 [20]): Dose-dependent effect; Activity (HCT-116 [21]): Active
inactive,,> 20,inactive,O=S(=O)(Nc1ccc(Nc2ccnc(N3CCNCC3)n2)cc1)c1cccs1,
inactive,,7.05,inactive,O=S(=O)(Nc1ccc(Nc2ccnc(N3CCNCC3)n2)cc1)c1ccc(OCc2ccccc2)cc1,
